Results: ChEMBL document CHEMBL2016531, “Identification of NAE Inhibitors Exhibiting Potent Activity in Leukemia Cells: Exploring the Structural Determinants of NAE Specificity” (ACS Med Chem Lett, 2011)
Calls of active or inactive are those of the source. No cut-off for these calls is given here.

How the values were obtained:
[1] = biological target: Epidermal growth factor receptor (Homo sapiens) (UniProt P00533); experiment: Inhibition of EGFR assessed as remaining activity at 0.1 uM by radiolabeled kinase assay relative to control
[2] = biological target: T1, Tyrosine-protein kinase JAK3 (Homo sapiens) (UniProt P52333); experiment: Inhibition of JAK3 assessed as remaining activity at 0.1 uM by radiolabeled kinase assay relative to control
T1 sequence (whole entry): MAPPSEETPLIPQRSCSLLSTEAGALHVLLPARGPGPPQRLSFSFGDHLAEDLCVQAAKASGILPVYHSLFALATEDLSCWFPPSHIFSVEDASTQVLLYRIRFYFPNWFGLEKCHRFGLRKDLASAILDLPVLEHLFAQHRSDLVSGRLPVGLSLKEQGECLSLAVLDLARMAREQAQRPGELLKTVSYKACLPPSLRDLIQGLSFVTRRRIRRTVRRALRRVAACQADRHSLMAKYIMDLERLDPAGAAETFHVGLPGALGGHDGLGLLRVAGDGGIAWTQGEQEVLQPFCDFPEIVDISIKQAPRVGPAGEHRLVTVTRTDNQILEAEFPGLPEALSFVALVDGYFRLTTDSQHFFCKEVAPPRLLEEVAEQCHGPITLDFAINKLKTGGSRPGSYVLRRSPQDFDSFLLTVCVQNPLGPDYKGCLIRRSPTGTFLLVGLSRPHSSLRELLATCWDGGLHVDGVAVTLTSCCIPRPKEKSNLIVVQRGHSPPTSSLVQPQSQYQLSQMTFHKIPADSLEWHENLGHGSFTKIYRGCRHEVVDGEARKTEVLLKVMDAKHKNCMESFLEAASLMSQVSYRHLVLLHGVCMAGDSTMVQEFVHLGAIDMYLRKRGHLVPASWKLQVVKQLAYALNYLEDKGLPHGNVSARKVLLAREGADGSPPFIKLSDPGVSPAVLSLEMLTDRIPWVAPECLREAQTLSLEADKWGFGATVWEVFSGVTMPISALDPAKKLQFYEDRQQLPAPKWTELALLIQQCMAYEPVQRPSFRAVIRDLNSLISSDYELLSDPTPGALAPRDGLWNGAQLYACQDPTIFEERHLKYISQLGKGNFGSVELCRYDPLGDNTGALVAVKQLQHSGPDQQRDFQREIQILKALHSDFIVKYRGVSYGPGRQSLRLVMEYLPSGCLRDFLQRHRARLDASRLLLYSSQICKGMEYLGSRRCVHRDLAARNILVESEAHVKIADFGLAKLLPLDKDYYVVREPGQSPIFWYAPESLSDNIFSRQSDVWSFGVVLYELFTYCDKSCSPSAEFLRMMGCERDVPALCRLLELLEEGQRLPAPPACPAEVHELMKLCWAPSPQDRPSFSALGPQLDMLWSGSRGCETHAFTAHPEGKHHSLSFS

K562 [3] = experiment: Inhibition of NAE in human K562 cells assessed as inhibition of NEDD8-cullin complex formation at 1 to 1000 nM after 24 hrs by immunoblotting; type: cell-based
In short: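 K562 cells treated with increasing concentrations for 24 h, then harvested. Total cellular protein isolated and NEDD8–cullin conjugates detected by immunoblotting.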

[4] = biological target: High affinity nerve growth factor receptor (Homo sapiens) (UniProt P04629); experiment: Inhibition of TRKA assessed as remaining activity at 0.1 uM by radiolabeled kinase assay relative to control
[5] = biological target: Calcium/calmodulin-dependent protein kinase type II subunit beta (Homo sapiens) (UniProt Q13554); experiment: Inhibition of CAMK2b assessed as remaining activity at 0.1 uM by radiolabeled kinase assay relative to control
[6] = biological target: Death-associated protein kinase 1 (Homo sapiens) (UniProt P53355); experiment: Inhibition of DAPK1 assessed as remaining activity at 0.1 uM by radiolabeled kinase assay relative to control
[7] = biological target: Ubiquitin-like modifier-activating enzyme 5 (Homo sapiens) (UniProt Q9GZZ9); experiment: Inhibition of human recombinant UBA5 assessed as inhibition of […]-UFM1 complex formation at 10 uM after 1.5 hrs by Western blot analysis
In short: (§1)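 Cell-free gel assay. Purified human recombinant E1 incubated with its matching Ub/Ubl and E2 in 50 mM HEPES pH 7.4, 5 mM MgCl2, 1–20 μM ATP. Inhibitor at 0, 0.001, 0.01, 0.1, 1 or 10 μM, 1.5 h at room temperature. Products resolved by SDS-PAGE, immunoblotted and detected by ECL; densitometry used for semiquantitation.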

[8] = biological target: Dual specificity mitogen-activated protein kinase kinase 1 (Homo sapiens) (UniProt Q02750); experiment: Inhibition of MEK1 assessed as remaining activity at 0.1 uM by radiolabeled kinase assay relative to control
[9] = biological target: Cyclin-dependent kinase 1/cyclin B1 (Homo sapiens) (UniProt P06493+P14635); experiment: Inhibition of CDK1/cyclin B assessed as remaining activity at 0.1 uM by radiolabeled kinase assay relative to control; type: protein-complex assay
Homo sapiens [10] = organism: Homo sapiens; experiment: Inhibition of human recombinant NAE assessed as inhibition of NEDD8-UbcH12 complex formation at 1 nM after 1.5 hrs by Western blot analysis; in short: as §1
[11] = biological target: T2, NEDD8-activating enzyme E1 catalytic subunit (Homo sapiens) (UniProt Q8TBC4); experiment: Inhibition of UBA3-mediated NEDD8 activation at […] after 1.5 hrs by Western blot analysis
T2 sequence (whole entry): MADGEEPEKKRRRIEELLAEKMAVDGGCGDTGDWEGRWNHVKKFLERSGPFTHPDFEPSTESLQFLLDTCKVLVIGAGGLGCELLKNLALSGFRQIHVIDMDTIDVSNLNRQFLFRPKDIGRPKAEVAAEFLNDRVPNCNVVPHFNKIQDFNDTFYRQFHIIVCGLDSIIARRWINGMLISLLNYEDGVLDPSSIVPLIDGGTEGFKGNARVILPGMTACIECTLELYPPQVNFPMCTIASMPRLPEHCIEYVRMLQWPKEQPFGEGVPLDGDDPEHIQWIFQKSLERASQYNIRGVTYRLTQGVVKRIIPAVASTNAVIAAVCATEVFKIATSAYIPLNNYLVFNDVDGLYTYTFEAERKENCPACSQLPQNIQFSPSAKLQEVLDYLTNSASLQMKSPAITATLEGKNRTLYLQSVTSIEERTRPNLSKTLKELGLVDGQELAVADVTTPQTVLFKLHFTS

Homo sapiens [12] = organism: Homo sapiens; experiment: Inhibition of human recombinant UAE assessed as inhibition of UbcH6-Ub complex formation at 0.001 to 10 uM after 1.5 hrs by Western blot analysis; in short: as §1
K562 [13] = experiment: Antiproliferative activity against human K562 cells after 72 hrs by CellTiter-Glo assay; type: functional, cell-based; conditions: K562, 72 h
In short: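 K562 leukemia cells exposed to increasing concentrations for 72 h; growth and viability read by CellTiter-Glo luminescence.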

[14] = biological target: Tyrosine-protein kinase JAK1 (Homo sapiens) (UniProt P23458); experiment: Inhibition of JAK1 assessed as remaining activity at 0.1 uM by radiolabeled kinase assay relative to control
[15] = biological target: SUMO-activating enzyme (Homo sapiens) (UniProt Q9UBE0+Q9UBT2); experiment: Inhibition of human recombinant SAE1/2 assessed as inhibition of SUMO1-UbcH9 complex formation at 0.001 to 10 uM after 1.5 hrs by Western blot analysis; type: protein-complex assay; in short: as §1

Sequence of Cyclin-dependent kinase 1/cyclin B1 (Homo sapiens) (P06493 whole entry, looked up): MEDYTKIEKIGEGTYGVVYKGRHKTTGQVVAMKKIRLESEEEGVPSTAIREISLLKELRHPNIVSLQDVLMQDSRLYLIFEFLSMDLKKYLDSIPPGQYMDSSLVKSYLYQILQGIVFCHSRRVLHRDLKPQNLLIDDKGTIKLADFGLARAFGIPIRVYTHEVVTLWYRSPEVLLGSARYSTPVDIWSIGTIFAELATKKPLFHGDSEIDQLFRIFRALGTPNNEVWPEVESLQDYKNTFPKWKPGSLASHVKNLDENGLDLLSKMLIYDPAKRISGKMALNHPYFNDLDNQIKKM
Sequence of Cyclin-dependent kinase 1/cyclin B1 (Homo sapiens) (P14635 whole entry, looked up): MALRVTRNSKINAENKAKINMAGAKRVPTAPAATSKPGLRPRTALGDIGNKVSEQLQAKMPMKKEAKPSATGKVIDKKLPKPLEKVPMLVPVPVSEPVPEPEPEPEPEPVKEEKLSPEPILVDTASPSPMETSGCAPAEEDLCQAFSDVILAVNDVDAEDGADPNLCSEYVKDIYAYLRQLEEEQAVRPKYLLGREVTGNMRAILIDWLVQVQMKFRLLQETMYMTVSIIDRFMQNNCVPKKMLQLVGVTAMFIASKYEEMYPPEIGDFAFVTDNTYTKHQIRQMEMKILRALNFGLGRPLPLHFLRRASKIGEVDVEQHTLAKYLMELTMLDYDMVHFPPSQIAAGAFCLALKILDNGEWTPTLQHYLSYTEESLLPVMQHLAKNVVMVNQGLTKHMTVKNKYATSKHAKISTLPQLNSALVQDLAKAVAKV
Sequence of Calcium/calmodulin-dependent protein kinase type II subunit beta (Homo sapiens) (Q13554 whole entry): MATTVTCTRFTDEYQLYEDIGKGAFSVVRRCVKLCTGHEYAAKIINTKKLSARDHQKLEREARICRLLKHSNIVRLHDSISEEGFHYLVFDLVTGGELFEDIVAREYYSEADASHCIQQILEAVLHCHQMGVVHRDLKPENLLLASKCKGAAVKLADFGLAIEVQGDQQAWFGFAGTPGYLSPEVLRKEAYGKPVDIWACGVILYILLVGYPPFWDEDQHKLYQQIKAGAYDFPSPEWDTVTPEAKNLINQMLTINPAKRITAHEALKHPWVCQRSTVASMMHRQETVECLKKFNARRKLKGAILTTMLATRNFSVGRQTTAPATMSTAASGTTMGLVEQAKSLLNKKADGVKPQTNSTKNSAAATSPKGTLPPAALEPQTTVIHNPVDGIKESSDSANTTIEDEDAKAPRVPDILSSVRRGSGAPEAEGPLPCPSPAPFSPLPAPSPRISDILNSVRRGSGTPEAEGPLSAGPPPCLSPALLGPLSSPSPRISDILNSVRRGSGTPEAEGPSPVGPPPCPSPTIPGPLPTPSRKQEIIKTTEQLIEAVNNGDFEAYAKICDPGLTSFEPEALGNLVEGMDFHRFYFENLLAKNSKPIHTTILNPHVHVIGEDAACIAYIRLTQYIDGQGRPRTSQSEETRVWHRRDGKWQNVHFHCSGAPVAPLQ
Sequence of Dual specificity mitogen-activated protein kinase kinase 1 (Homo sapiens) (Q02750 whole entry): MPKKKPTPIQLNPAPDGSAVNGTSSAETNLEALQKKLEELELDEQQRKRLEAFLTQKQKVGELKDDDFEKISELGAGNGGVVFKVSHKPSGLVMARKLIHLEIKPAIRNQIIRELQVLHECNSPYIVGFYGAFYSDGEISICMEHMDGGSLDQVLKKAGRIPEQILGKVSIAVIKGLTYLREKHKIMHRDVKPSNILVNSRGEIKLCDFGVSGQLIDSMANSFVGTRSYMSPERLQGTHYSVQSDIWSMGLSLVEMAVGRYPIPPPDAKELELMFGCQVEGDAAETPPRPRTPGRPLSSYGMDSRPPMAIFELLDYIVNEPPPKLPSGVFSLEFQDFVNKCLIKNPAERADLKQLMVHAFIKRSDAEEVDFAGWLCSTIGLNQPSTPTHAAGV
Sequence of Death-associated protein kinase 1 (Homo sapiens) (P53355 whole entry, looked up): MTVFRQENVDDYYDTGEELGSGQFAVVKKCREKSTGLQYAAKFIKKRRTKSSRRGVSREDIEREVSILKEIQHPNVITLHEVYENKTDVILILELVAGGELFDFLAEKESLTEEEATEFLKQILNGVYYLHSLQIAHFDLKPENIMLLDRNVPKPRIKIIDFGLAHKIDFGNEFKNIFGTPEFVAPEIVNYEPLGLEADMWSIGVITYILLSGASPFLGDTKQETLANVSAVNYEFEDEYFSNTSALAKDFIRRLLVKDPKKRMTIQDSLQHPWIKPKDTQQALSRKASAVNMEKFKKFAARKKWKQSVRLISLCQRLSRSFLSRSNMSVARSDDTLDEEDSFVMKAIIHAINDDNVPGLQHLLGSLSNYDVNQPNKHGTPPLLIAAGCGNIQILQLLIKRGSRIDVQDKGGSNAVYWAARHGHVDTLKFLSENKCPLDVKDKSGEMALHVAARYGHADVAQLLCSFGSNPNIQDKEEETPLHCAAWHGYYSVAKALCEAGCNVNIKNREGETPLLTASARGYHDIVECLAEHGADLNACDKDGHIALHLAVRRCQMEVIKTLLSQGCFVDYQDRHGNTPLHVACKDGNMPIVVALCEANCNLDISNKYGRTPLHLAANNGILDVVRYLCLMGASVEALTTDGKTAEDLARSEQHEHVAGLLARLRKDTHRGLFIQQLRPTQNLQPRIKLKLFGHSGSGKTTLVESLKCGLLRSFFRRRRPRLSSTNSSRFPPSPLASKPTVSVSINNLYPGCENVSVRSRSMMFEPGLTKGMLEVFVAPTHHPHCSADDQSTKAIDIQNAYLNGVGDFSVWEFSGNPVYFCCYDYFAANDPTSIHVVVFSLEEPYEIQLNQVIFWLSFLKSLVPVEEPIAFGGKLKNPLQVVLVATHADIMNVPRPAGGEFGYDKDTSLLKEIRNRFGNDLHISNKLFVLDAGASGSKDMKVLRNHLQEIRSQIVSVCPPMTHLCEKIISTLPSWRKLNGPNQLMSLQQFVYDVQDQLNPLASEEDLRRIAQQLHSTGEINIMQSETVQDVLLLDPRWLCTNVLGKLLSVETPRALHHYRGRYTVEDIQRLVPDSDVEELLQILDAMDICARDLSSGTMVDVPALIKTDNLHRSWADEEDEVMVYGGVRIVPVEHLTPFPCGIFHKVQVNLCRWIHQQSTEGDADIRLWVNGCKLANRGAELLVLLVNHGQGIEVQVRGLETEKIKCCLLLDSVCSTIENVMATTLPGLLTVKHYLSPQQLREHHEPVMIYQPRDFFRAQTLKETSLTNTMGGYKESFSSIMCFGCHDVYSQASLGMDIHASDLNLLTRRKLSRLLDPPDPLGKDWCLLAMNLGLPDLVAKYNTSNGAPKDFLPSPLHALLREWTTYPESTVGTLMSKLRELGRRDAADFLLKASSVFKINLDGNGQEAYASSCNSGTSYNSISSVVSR
Sequence of High affinity nerve growth factor receptor (Homo sapiens) (P04629 33-796 limits assumed): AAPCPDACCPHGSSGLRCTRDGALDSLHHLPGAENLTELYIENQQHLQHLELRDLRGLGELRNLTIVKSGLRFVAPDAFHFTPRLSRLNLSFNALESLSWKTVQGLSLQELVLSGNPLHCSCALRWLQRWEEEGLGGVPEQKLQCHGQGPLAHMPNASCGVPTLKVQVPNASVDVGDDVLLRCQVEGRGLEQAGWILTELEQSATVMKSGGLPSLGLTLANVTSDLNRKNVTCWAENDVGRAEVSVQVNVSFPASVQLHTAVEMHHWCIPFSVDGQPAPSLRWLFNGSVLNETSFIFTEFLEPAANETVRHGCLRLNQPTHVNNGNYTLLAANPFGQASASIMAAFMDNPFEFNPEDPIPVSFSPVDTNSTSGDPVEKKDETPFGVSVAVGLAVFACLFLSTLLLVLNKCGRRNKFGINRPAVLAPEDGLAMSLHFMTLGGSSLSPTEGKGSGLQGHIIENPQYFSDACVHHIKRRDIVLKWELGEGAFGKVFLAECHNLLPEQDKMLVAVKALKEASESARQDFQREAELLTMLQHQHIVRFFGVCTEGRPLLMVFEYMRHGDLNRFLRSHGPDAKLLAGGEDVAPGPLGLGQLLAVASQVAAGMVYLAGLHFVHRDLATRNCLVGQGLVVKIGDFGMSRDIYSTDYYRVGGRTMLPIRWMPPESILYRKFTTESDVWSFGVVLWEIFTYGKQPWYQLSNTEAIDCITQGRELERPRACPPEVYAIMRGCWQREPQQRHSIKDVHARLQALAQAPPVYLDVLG
Sequence of Ubiquitin-like modifier-activating enzyme 5 (Homo sapiens) (Q9GZZ9 whole entry): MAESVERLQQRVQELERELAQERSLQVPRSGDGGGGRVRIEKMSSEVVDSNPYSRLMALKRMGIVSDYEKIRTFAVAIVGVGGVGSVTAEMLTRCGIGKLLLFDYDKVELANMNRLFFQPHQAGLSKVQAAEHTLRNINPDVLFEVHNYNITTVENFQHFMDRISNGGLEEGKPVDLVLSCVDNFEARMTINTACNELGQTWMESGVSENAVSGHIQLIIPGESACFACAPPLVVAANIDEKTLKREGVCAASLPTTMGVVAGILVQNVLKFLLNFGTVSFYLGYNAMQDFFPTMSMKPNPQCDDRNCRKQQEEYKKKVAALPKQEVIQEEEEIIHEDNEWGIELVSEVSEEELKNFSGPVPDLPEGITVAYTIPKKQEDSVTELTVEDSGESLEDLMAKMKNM

## CCCCCCNc1ncnc2c1ncn2[C@@H]1O[C@H](COS(N)(=O)=O)[C@@H](O)[C@H]1O
[1]
  Activity: 98.9%
[2]
  Activity: 94%
K562 [3]
  inhibition: Active
[4]
  Activity: 109%
[5]
  Activity: 101%
[6]
  Activity: 88.5%
[7]
  inhibition: inactive
[8]
  Activity: 123%
[9]
  Activity: 114%
Homo sapiens [10]
  inhibition: > 70%
[11]
  inhibition: Active
Homo sapiens [12]
  inhibition: Active
K562 [13]
  EC50: 160 nM
[14]
  Activity: 99.3%
[15]
  inhibition: Active
